Experimental data taken from ChEMBL document CHEMBL4028892, “Discovery of a 1-Methyl-3,4-dihydronaphthalene-Based Sphingosine-1-Phosphate (S1P) Receptor Agonist Ceralifimod (ONO-4641). A S1P1 and S1P5 Selective Agonist for the Treatment of Autoimmune Diseases” (J Med Chem, 2017).
Calls of active or inactive are those of the source. No cut-off for these calls is given here.

Tests used:
[1] = molecular target: T1, Sphingosine 1-phosphate receptor 3 (Homo sapiens, UniProt Q99500); assay: Agonist activity at human S1P3 receptor expressed in CHO-K1 cells assessed as increase in S1P-stimulated calcium influx preincubated for 5 mins followed by S1P stimulation measured every 3 secs by fluorescence method; type: cell-based
Homo sapiens = organism: Homo sapiens; assay: Selectivity ratio of EC50 for human S1P3 receptor to EC50 for human S1P1 receptor
Method in brief: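 Fura2 Ca2+ assay in CHO-K1 cells stably expressing human S1P1 or S1P3. Cells were loaded with 5 μM Fura2-AM in Ham's F12 (10% FBS, 20 mM HEPES pH 7.4, 2.5 mM probenecid) for 60 min at 37 °C, then washed. After a 30 s baseline, compound was added (0.1 nM–30 μM final, DMSO), then 100 nM S1P 5 min later. Ratio read every 3 s (ex 340/380, em 500 nm). Increase ratio (%) = B/A×100 against the DMSO-well S1P peak; EC50 taken from the concentration series; mean of ≥2 data points.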

[2] = molecular target: T2, Sphingosine 1-phosphate receptor 2 (Homo sapiens, UniProt O95136); assay: Agonist activity at human S1P2 receptor expressed in CHO-K1 cells assessed as increase in S1P-stimulated calcium influx preincubated for 5 mins followed by S1P stimulation measured every 3 secs by fluorescence method; type: functional, cell-based
[3] = molecular target: T3, Sphingosine 1-phosphate receptor 1 (Homo sapiens, UniProt P21453); assay: Agonist activity at human S1P1 receptor expressed in CHO-K1 cells assessed as inhibition of forskolin-stimulated cAMP accumulation after 30 mins by ELISA; type: functional, cell-based
[4] = molecular target: T4, Sphingosine 1-phosphate receptor 5 (Homo sapiens, UniProt Q9H228); assay: Agonist activity at human S1P5 receptor expressed in CHO-K1 cells assessed as inhibition of forskolin-stimulated cAMP accumulation after 30 mins by ELISA; type: functional, cell-based
Mus musculus [5] = assay: Decrease in peripheral lymphocyte levels in po dosed BALB/c mouse at 4 hrs by automated hematology analyzer; type: functional
Method in brief: (§1)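 Compound given orally to 6-week-old male BALB/c mice. At 4 or 24 h, blood was taken from the abdominal aorta under ether anaesthesia and lymphocytes counted on an automated haematology analyser. Counts expressed as % of the vehicle-group mean; ED50 is the dose lowering counts to 50%. One experiment, five mice.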

Mus musculus [6] = assay: Decrease in peripheral lymphocyte levels in po dosed BALB/c mouse at 24 hrs by automated hematology analyzer; type: functional; method in brief: as §1
[7] = Total clearance in Crl:CD(SD) rat at 0.1 mg/kg, iv by LC-MS/MS analysis; type: ADME, organism-based; conditions: in vivo
Method in brief: (§2)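 Single intravenous or oral dose of 0.1 mg/kg to male Crl:CD(SD) rats and to monkeys. Values are means of three animals with SD.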

[8] = AUC (infinity) in Crl:CD(SD) rat at 0.1 mg/kg, iv by LC-MS/MS analysis; type: ADME, organism-based; parameters: dose 0.1 mg/kg, time infinity, route intravenous; conditions: in vivo; method in brief: as §2
[9] = AUC (infinity) in cynomolgus monkey at 0.1 mg/kg, iv by LC-MS/MS analysis; type: ADME, organism-based, Macaca fascicularis; parameters: dose 0.1 mg/kg, time infinity, route intravenous; conditions: in vivo; method in brief: as §2
[10] = AUC (infinity) in cynomolgus monkey at 0.1 mg/kg, po by LC-MS/MS analysis; type: ADME, organism-based, Macaca fascicularis; parameters: dose 0.1 mg/kg, route oral, time infinity; conditions: in vivo; method in brief: as §2
[11] = Cmax in Crl:CD(SD) rat at 0.1 mg/kg, po by LC-MS/MS analysis; type: ADME, organism-based; parameters: dose 0.1 mg/kg, route oral; conditions: in vivo; method in brief: as §2
[12] = Cmax in cynomolgus monkey at 0.1 mg/kg, po by LC-MS/MS analysis; type: ADME, organism-based, Macaca fascicularis; parameters: dose 0.1 mg/kg, route oral; conditions: in vivo; method in brief: as §2
[13] = Total clearance in cynomolgus monkey at 0.1 mg/kg, iv by LC-MS/MS analysis; type: ADME, organism-based, Macaca fascicularis; conditions: in vivo; method in brief: as §2
[14] = Half life in Crl:CD(SD) rat at 0.1 mg/kg, iv by LC-MS/MS analysis; type: ADME, organism-based; conditions: in vivo; method in brief: as §2
[15] = Half life in Crl:CD(SD) rat at 0.1 mg/kg, po by LC-MS/MS analysis; type: ADME, organism-based; conditions: in vivo; method in brief: as §2
[16] = Half life in cynomolgus monkey at 0.1 mg/kg, po by LC-MS/MS analysis; type: ADME, organism-based, Macaca fascicularis; conditions: in vivo; method in brief: as §2
[17] = Volume of distribution at steady state in Crl:CD(SD) rat at 0.1 mg/kg, iv by LC-MS/MS analysis; type: ADME, organism-based; conditions: in vivo, read-out: Vdss; method in brief: as §2
[18] = Oral bioavailability in cynomolgus monkey at 0.1 mg/kg by LC-MS/MS analysis; type: ADME, organism-based, Macaca fascicularis; conditions: in vivo; method in brief: as §2
Rattus norvegicus = assay: Antiarthritic activity in bovine type 2 collagen-induced Lewis rat arthritis model at 0.1 mg/kg, po qd administered up to 27 days; type: functional, organism-based
Method in brief: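 Female Lewis rats were immunised with bovine type II collagen in incomplete Freund's adjuvant on days 0 and 7. Compound (0.03 or 0.1 mg/kg) or 0.5% methylcellulose was given orally once daily, days 0–27. Paw oedema/erythema was scored. Groups: n = 9–10 treated/control, normal n = 5. Mean ± SE, Steel test.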

Cynomolgus monkey [19] = assay: Toxicity in unrestrained conscious cynomolgus monkey assessed as decrease in heart rate at 100 mg/kg, po administered as single dose measured at 4 hrs relative to control; type: organism-based, Macaca fascicularis; parameters: scale not given: the % may be the effect or the level left; conditions: in vivo
Method in brief: (§3)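 Single oral dose of 1, 10 or 100 mg/kg to unrestrained conscious monkeys. Heart rate was followed from 4 to 24 h after dosing and its decrease expressed against the pretreatment value. Plasma concentration was sampled at 4 and 24 h.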

[20] = Plasma concentration in unrestrained conscious cynomolgus monkey at 1 mg/kg, po measured at 4 hrs; type: ADME, organism-based, Macaca fascicularis; method in brief: as §3
[21] = Plasma concentration in unrestrained conscious cynomolgus monkey at 100 mg/kg, po measured at 24 hrs; type: ADME, organism-based, Macaca fascicularis; method in brief: as §3
Cynomolgus monkey [22] = assay: Decrease in peripheral lymphocyte levels in unrestrained conscious cynomolgus monkey at 0.01 to 0.03 mg/kg, po administered as single dose measured after 4 to 24 hrs by automated hematology analyzer; type: functional, organism-based; conditions: Macaca fascicularis
Method in brief: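 Single oral doses of 0.01 and 0.03 mg/kg to monkeys. Peripheral lymphocyte counts were followed from 4 to 24 h after administration.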

[23] = molecular target: T3, Sphingosine 1-phosphate receptor 1; assay: Displacement of [33P]-S1P from human S1P1 receptor expressed in CHO-K1 cells after 60 mins by scintillation counting method; type: cell-based
[24] = molecular target: Sphingosine 1-phosphate receptor 1 (Rattus norvegicus, UniProt P48303); assay: Displacement of [33P]-S1P from rat S1P1 receptor after 60 mins by scintillation counting method
[25] = Cmax in bovine type 2 collagen-induced Lewis rat arthritis model at 0.03 mg/kg, po qd administered up to 27 days; type: ADME, organism-based; parameters: dose 0.03 mg/kg, route oral; conditions: in vivo
[26] = molecular target: T2, Sphingosine 1-phosphate receptor 2; assay: Displacement of [33P]-S1P from human S1P2 receptor expressed in CHO-K1 cells after 60 mins by scintillation counting method; type: cell-based
[27] = molecular target: T1, Sphingosine 1-phosphate receptor 3; assay: Displacement of [33P]-S1P from human S1P3 receptor expressed in CHO-K1 cells after 60 mins by scintillation counting method; type: cell-based
[28] = molecular target: T4, Sphingosine 1-phosphate receptor 5; assay: Displacement of [33P]-S1P from human S1P5 receptor expressed in CHO-K1 cells after 60 mins by scintillation counting method; type: cell-based
[29] = molecular target: T3, Sphingosine 1-phosphate receptor 1; assay: Downregulation of human S1P1 receptor expressed in CHO-K1 cell membranes assessed as concentration required to induce downregulation of receptor by 90% by flow cytometric method; type: cell-based

T3 sequence (P21453 whole entry): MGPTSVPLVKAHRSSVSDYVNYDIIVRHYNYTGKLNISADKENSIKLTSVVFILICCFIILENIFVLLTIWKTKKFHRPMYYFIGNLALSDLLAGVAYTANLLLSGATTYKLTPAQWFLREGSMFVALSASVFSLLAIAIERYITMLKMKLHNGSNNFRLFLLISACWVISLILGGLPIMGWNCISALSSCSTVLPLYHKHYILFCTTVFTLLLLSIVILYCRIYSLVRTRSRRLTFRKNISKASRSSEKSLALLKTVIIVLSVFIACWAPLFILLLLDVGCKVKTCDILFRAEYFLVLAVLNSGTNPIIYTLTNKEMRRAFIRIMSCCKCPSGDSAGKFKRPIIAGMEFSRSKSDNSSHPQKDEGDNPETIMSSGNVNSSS
T4 sequence (Q9H228 whole entry): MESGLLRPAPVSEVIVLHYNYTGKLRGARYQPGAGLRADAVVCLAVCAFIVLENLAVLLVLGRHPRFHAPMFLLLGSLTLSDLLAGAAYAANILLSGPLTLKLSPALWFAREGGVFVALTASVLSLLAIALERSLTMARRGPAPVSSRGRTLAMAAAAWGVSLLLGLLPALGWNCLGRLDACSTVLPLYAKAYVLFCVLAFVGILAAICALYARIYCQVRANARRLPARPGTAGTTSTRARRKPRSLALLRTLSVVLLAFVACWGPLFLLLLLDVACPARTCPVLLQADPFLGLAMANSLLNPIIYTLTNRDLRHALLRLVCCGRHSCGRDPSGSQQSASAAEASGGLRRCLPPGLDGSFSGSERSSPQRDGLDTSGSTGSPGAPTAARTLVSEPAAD
T1 sequence (Q99500 whole entry): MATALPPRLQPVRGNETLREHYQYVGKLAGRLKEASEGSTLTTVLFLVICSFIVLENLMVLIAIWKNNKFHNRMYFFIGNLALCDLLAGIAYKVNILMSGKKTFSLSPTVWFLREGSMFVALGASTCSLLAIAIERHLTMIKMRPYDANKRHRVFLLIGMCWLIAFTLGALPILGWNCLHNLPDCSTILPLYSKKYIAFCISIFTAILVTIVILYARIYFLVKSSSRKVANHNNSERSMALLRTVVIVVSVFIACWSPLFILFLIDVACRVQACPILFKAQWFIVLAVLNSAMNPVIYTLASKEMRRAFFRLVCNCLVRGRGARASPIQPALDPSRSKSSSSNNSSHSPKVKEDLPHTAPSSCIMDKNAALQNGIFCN
T2 sequence (O95136 whole entry): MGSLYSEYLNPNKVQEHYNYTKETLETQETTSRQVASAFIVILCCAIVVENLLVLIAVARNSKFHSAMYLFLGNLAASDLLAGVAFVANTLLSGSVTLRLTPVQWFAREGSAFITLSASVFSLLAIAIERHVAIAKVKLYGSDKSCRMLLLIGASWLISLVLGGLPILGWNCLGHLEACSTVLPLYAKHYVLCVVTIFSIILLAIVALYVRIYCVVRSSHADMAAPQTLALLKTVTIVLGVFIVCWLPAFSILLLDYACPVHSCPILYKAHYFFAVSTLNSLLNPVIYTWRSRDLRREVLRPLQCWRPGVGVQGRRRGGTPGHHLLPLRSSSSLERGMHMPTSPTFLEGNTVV
Sphingosine 1-phosphate receptor 1 (Rattus norvegicus, UniProt P48303), sequence (P48303 whole entry): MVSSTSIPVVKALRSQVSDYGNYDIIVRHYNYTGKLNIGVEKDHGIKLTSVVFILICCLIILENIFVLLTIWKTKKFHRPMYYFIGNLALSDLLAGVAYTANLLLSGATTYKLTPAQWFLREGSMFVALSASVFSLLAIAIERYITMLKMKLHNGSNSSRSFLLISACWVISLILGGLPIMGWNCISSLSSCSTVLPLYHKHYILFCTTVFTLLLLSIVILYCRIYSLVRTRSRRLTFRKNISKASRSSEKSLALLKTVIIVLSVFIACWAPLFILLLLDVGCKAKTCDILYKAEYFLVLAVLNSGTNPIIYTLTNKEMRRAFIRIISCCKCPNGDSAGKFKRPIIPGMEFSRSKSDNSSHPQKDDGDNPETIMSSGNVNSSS

EC50 [1]: > 30000 nM | Ratio EC50 (Homo sapiens): > 30000 | EC50 [2]: > 30000 nM | EC50 [3]: 0.027 nM | EC50 [4]: 0.33 nM | clearance [7]: 5.63 mL/min/kg | AUC(0-inf) [8]: 302 ng·h/mL | AUC(0-inf) [9]: 1640 ng·h/mL | AUC(0-inf) [10]: 1090 ng·h/mL | Cmax [11]: 7.47 ng/mL | Cmax [12]: 28.4 ng/mL | clearance [13]: 1.06 mL/min/kg | half-life [14]: 16 h | half-life [15]: 17 h | half-life [16]: 29 h | Vd [17]: 7.15 L/kg | bioavailability [18]: 66.5% | concentration at 4 h [20]: 320 ng/mL | concentration at 24 h [21]: 11100 ng/mL | Ki [23]: 0.626 nM | Ki [24]: 0.772 nM | Cmax [25]: 5.76 nM | Ki [26]: > 5450 nM | Ki [27]: > 5630 nM | Ki [28]: 0.574 nM | Activity [29]: 25 nM
SMILES: CCCc1ccc(COc2ccc3c(c2)CCC(CN2CC(C(=O)O)C2)=C3C)c(OC)c1
ED50 (Mus musculus [5]): 0.018 mg/kg | ED50 (Mus musculus [6]): 0.029 mg/kg | Activity (Rattus norvegicus): Active | Activity (Cynomolgus monkey [19]): 19% | Activity (Cynomolgus monkey [22]): Active
